IC50 data for seven molecules are collected here from BindingDB's records for doi:10.1021/np2003066 (The University of Montana, 2011).

Sequence of Interleukin-1 beta (P01584 117-269 limits assumed): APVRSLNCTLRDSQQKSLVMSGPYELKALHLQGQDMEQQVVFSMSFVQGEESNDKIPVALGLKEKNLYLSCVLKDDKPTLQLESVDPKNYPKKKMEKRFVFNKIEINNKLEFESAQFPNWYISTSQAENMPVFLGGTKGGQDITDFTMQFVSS

The assay addresses Interleukin-1 beta (Homo sapiens, UniProt P01584). Briefly: Induction of IL-1 beta production in LPS-induced human THP-1 cells by ELISA. The method in brief:
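THP-1 cells were differentiated with PMA (1 μg/mL) for 24 h, scraped, pelleted and resuspended at 1.0 × 10^6 cells/mL. They were exposed together to test inhibitor, LPS [20 ng/mL] and TiO2 nanowires (100 μg/ml) for 24 h at 37 °C in a CO2 incubator. IL-1β released was measured by DuoSet ELISA, and IC50 was derived from the post-exposure IL-1β levels.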
Background: In an ELISA, binding on a coated surface is turned into a signal by an enzyme label.
In general, IC50 refers to the concentration that inhibits the measured activity by half. A higher IC50 goes with a need for much substance. For `CC(=O)N[C@@H](Cc1ccc(O)cc1)C(=O)N[C@H](C(=O)N[C@@H](C)C(=O)N[C@H](C=O)CC(=O)O)C(C)C`, the IC50 was found to be 2 µM.
In turn, `C=C1[C@@]2(C)C[C@H]3[C@]4(C)CCC(=O)C(C)(C)[C@H]4CC[C@]3(C)[C@]1(C(=O)OC)C(=O)[C@@](C)(O)C2=O` registered an IC50 of 15.5 µM.
In turn, `C=C1[C@@]2(C)C[C@H]3[C@]4(C)CC[C@@H](O)C(C)(C)[C@H]4CC[C@]3(C)[C@]1(C(=O)OC)C(=O)[C@@](C)(O)C2=O` gave an IC50 of 2.7 µM.
`C=C1[C@@]2(C)C[C@@H]3[C@](C)(CC=C4C(C)(C)OC(=O)CC[C@]43C)[C@]1(C(=O)OC)C(=O)[C@@](C)(O)C2=O` registered an IC50 of 3.7 µM.
`C=C1[C@@]2(C)C[C@H]3[C@]4(C)CCC(=O)OC(C)(C)[C@@H]4CC[C@]3(C)[C@]1(C(=O)OC)C(=O)[C@@](C)(O)C2=O` yielded an IC50 of 34.3 µM.
Molecule `C=C(C)C1=CC[C@@]2(C)[C@@H](C[C@]3(C)C(=C)[C@@]2(C(=O)OC)C(=O)[C@@](C)(O)C3=O)[C@]1(C)CCC(=O)O` yielded an IC50 of 37.8 µM.
Take `C=C1[C@@]2(C)C[C@H]3C(C)=C4CC(=O)OC(C)(C)C4=CC[C@]3(C)[C@]1(C(=O)OC)C(=O)[C@@](C)(O)C2=O` [BERKELEYDIONE]: the IC50 came out at 4.4 µM.
